{"data": "Experimental data of several laboratories", "LNPEP": "Leucyl-cystinyl aminopeptidase (LNPEP, Homo sapiens, UniProt Q9UIQ6)", "DSTYK": "Dual serine/threonine and tyrosine protein kinase (DSTYK, Homo sapiens, UniProt Q6XUX3)", "SLCO1B1": "Solute carrier organic anion transporter family member 1B1 (SLCO1B1, Homo sapiens, UniProt Q9Y6L6)", "MMP13": "Collagenase 3 (MMP13, Homo sapiens, UniProt P45452)", "JAK1": "Tyrosine-protein kinase JAK1 (JAK1, Homo sapiens, UniProt P23458)", "CYP3A4": "Cytochrome P450 3A4 (CYP3A4, Homo sapiens, UniProt P08684)", "note": "Lines come from different studies, so protocols differ."}
{"Structure (SMILES)": "O=S(=O)(Nc1cccc(-c2nnn[nH]2)c1)c1ccc(F)c(F)c1", "target": "LNPEP", "assay": "enzyme activity, inhibitor, fluorescence", "IC50": "12.1 µM"}
{"Structure (SMILES)": "Cc1ncsc1-c1ccc(CNC(=O)[C@@H]2C[C@@H](O)CN2C(=O)[C@@H](NC(=O)C2(F)CC2)C(C)(C)C)c(OCCOc2ccc(CN3CCN(c4cc(-c5ccccc5O)nnc4N)CC3)cc2)c1", "target": "Protein polybromo-1, bromodomain (PBRM1, Homo sapiens, UniProt Q86U86)", "assay": "cell-free assay, TR-FRET", "IC50": "0.504 µM"}
{"Structure (SMILES)": "CCn1ncc2c1-c1cnc(N)c(c1)O[C@H](C)c1cc(F)ccc1-c1nn(C)nc1C2", "target": "DSTYK", "assay": "enzyme activity, inhibitor, radiometric", "IC50": "0.583 µM"}
{"Structure (SMILES)": "O=C(COc1ccc(Cl)cc1)N1CCN(Cc2ccc3c(c2)OCO3)CC1", "target": "SLCO1B1", "assay": "transporter uptake, inhibitor, fluorescence", "system": "CHO", "setting": "30 min, pH 7.4", "IC50": "34.5 µM"}
{"Structure (SMILES)": "O=S(=O)(Nc1cccc(-c2nnn[nH]2)c1)c1c(F)cc(Br)cc1F", "target": "LNPEP", "assay": "enzyme activity, inhibitor, fluorescence", "IC50": "7.5 µM"}
{"Structure (SMILES)": "Cc1noc(-c2cc3cc(-c4nc(C(N)=O)[nH]c4C)ccc3[nH]2)n1", "target": "MMP13", "assay": "enzyme activity, inhibitor, FRET", "IC50": "0.016 µM"}
{"Structure (SMILES)": "COc1ccc2c(Oc3ccc4c(C(=O)Nc5ccccc5N)cccc4c3)ccnc2c1", "target": "JAK1", "assay": "enzyme activity, inhibitor", "IC50": "> 0.5 µM"}
{"Structure (SMILES)": "Fc1ccc(Nc2c(-c3ccccn3)nc3ccc(C4CC4)cn23)cc1", "target": "CYP3A4", "assay": "enzyme activity, inhibitor", "IC50": "1.6 µM"}
{"Structure (SMILES)": "O=S(=O)(Nc1cccc(-c2nnn[nH]2)c1)c1cc2ccccc2s1", "target": "LNPEP", "assay": "enzyme activity, inhibitor, fluorescence", "IC50": "5.9 µM"}
{"Structure (SMILES)": "CCC1CN(C(=O)NCC(F)(F)F)CC1c1nc(N)nc2[nH]ccc12 (stereo not shown)", "target": "JAK1", "assay": "enzyme activity, inhibitor, ADP detection", "IC50": "9.6 µM"}
{"Structure (SMILES)": "Cc1noc(-c2cc3cc(-c4nc(C(=O)NCc5cccnc5)[nH]c4C)ccc3[nH]2)n1", "target": "MMP13", "assay": "enzyme activity, inhibitor, FRET", "IC50": "0.00064 µM"}
{"Structure (SMILES)": "O=S(=O)(Nc1cccc(-c2nnn[nH]2)c1)c1cc(C(F)(F)F)cc(C(F)(F)F)c1", "target": "LNPEP", "assay": "enzyme activity, inhibitor, fluorescence", "IC50": "4.1 µM"}
{"Structure (SMILES)": "O=C1Nc2ccccc2C1=O", "target": "Aldehyde dehydrogenase, mitochondrial (ALDH2, Homo sapiens, UniProt P05091)", "assay": "enzyme activity, inhibitor, absorbance", "IC50": "> 160 µM"}
{"Structure (SMILES)": "Nc1nc(N)c2nc(CNc3ccc(C(=O)NCCc4ccccc4)cc3)cnc2n1", "target": "CYP3A4", "assay": "enzyme activity, inhibitor, luciferase", "IC50": "11.2 µM"}
{"Structure (SMILES)": "Nc1ncc2c(n1)-c1c([nH]c3ccc(-c4ccc(F)cc4)cc13)CCC2", "target": "DSTYK", "assay": "enzyme activity, inhibitor, radiometric", "IC50": "3.9 µM"}
{"Structure (SMILES)": "O=C(O)c1cccnc1Nc1cccc(C(F)(F)F)c1", "target": "SLCO1B1", "assay": "transporter uptake, inhibitor, fluorescence", "system": "CHO", "setting": "30 min, pH 7.4", "IC50": "3.7 µM"}
{"Structure (SMILES)": "NCc1ccc(Nc2ncc(F)c(Nc3ccccc3)n2)cc1", "target": "Serine/threonine-protein kinase PAK 4 (PAK4, Homo sapiens, UniProt O96013)", "assay": "enzyme activity, inhibitor", "setting": "lysate", "IC50": "> 10 µM"}
{"Structure (SMILES)": "CCn1c(-c2nc3cc(C(=O)N4CCC[C@@H](N)C4)cc(OC)c3n2C)cc2cccnc21", "target": "Muscarinic acetylcholine receptor M1 (CHRM1, Homo sapiens, UniProt P11229)", "assay": "calcium signal, antagonist, fluorescence", "IC50": "63.1 µM"}
{"Structure (SMILES)": "Nc1ccccc1S(N)(=O)=O", "target": "SLCO1B1", "assay": "transporter uptake, inhibitor, fluorescence", "system": "CHO", "setting": "30 min, pH 7.4", "IC50": "> 100 µM"}
{"Structure (SMILES)": "Clc1ccc2[nH]c3c(NCCCN4CCOCC4)ncnc3c2c1", "target": "Cruzipain (Trypanosoma cruzi, UniProt P25779)", "assay": "enzyme activity, inhibitor", "IC50": "13 µM"}
{"Structure (SMILES)": "Cc1ccc(C(C)C)c(O)c1", "target": "gbr-2 (Haemonchus contortus, UniProt O46124)", "assay": "ion current, antagonist, two-electrode voltage clamp", "setting": "oocytes", "IC50": "1200 µM"}
{"Structure (SMILES)": "Cn1nc(C(=O)NCc2ccc(C(=O)O)cc2)cc1-c1ccc2[nH]c(-c3cccnc3)cc2c1", "target": "MMP13", "assay": "enzyme activity, inhibitor, FRET", "IC50": "0.0058 µM"}
